# Sampled rows, rich in hits. Any-hit rate of the full collection: about 0.89%.
# E-sel TNF inh – E-selectin induction blockers in HUVEC – imaging, immunofluorescence, high content, primary screen | AID 1246, 2008 | HUVEC TNFa-induced E-selectin immunofluorescence | inhibition, % at 2 µM | 120,000 compounds, 0.71% hits;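 active means inhibition above the batch mean plus 3 SD, and confirmed as a hit on visual image review, cut at about 43% in these data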;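 further: 0% = TNF-stimulated DMSO wells and 100% = unstimulated control wells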
# HSV augment – enhancers of HSV replication in host cells, fold increase, host cell viability; HSV replication augmentation in cells; maximum fold increase; AID 1956, 2009; 220,000 compounds, 0.005% hits; in the data active means maximum fold increase above about 1.5; tested in PC3 cells
# L929 necroptosis – inhibitors of zVAD-triggered necroptosis, primary screen, L929 cells; L929 zVAD necroptosis rescue, ATP luminescence, 24 h; with zVAD 60 µM; viability rescue, % at 10 µM; 220,000 compounds, 0.38% hits; AID 1377, 2008;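 active means activation, scaled between plate controls, above about 75%, limit read from the data; inactive means activation under that limit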;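 further: 0% = zVAD with DMSO and 100% = DMSO alone without zVAD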
# Mdm2 ligase inh – MDM2-luciferase reporter signal enhancers, primary screen, MDM2 E3 ligase inhibitor project, cell-based, luminescence, 1536-well | cell-based MDM2 ubiquitination luciferase reporter, 2 h; 0 = plate control, 100 = twice control, blank-subtracted | signal enhancement, % at 5 µM | 210,000 compounds, 0.11% hits | AID 1230, 2008;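 active means signal enhancement of 30% or more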;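 further: luminescence tracks abundance of the self-degrading MDM2-luciferase fusion protein; higher signal means inhibition of MDM2 E3 ligase activity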
# Target sequence (Q00987 whole entry, looked up, the tested form may be a part): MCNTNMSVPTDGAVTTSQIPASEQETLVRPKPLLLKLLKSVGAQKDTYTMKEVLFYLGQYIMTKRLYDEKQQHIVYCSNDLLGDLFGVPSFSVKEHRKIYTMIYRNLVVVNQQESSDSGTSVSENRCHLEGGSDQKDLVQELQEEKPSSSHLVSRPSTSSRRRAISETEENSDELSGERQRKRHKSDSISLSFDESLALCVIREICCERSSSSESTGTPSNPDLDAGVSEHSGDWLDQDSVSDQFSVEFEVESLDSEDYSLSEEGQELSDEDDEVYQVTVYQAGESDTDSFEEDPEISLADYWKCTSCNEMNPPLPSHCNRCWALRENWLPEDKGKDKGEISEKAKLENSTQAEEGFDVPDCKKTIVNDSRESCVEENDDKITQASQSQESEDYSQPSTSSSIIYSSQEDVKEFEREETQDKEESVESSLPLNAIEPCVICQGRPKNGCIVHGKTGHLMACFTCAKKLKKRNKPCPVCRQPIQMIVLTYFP
#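 Timing – 2 h compound exposure at 37 °C · Assay system – mammalian cells stably expressing self-ubiquitinating, self-degrading MDM2 E3–luciferase fusion · Amount – 2000 cells seeded into each well · Measure – % luminescence enhancement versus blank-corrected plate control mean · Measured by – SteadyLite luminescence, 15 min reagent step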
# TNF necrop inh – inhibitors of TNF-alpha triggered necroptosis, primary screen, cell-based, Jurkat FADD-/-, single concentration | Jurkat FADD-/- TNF necroptosis rescue, ATP luminescence, 24 h; 0 = TNF only, 100 = no-TNF cells | AID 463075, 2010 | 220,000 compounds, 0.068% hits | activation (protection from cell death), % at 10 µM;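 active means activation, meaning protection from cell death, of at least 50% relative to plate controls; inactive means activation below 50%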;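 further: necroptosis triggered by 40 ng/mL TNF-alpha added together with compound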
# Numbers without * were called inactive; i = inactive; · = no result shown.
SMILES,E-sel TNF inh,HSV augment,L929 necroptosis,Mdm2 ligase inh,TNF necrop inh
O=S(=O)(c1cccc2cccnc12)N1CCN(c2ccc(F)cc2)CC1,·,i,4,-1,56*
CCOC(=O)c1c(NC(=O)CSc2nnc(C)c(=O)[nH]2)sc(C)c1C,65*,i,2,-12,1
CC(=O)c1cc(C(=O)N2CCCC(CCC(=O)N(C)CCc3ccccn3)C2)cs1 (configuration not stated),·,i,0,-15,0
COc1cccc(OC)c1C(=O)NNC(=O)c1cccc(COc2ccc3c(c2)CCC3)c1,-10,·,0,31*,-3
O=S(=O)(c1ccc(F)cc1)N1CCN=C1SCc1cccnc1,·,i,0,8,0
COc1ccccc1-c1cc(SC)c(C#N)c(=O)o1,·,i,1,36*,7
COc1cc2[nH]c(=S)nc(NC3CCCC3)c2cc1OC,·,i,1,-2,1
Cc1cccc(NC(=O)CCSc2nc(C)cc(C)n2)c1,76*,i,0,-8,-1
O=C(CCc1ccccc1)NCCC1=CCCCC1,75*,i,0,-13,1
O=C(Cn1ncc2c(=O)oc3ccccc3c21)N1CCc2ccccc2C1,90*,i,0,-10,1
Cc1nc2cc(NC(=O)NCc3ccc4c(c3)OCO4)ccc2o1,27,i,0,14,-1
CC(C(=O)O)C1SC(=O)NC1=O (configuration not stated),70*,i,0,-12,0
CCOC(=O)c1cnc2ccc(C)cc2c1Nc1ccc(N2CCOCC2)cc1,100*,i,1,-6,-13
CCC(C)Nc1nc(OC(C(F)(F)F)C(F)(F)F)nc(OC(C(F)(F)F)C(F)(F)F)n1 (configuration not stated),43*,i,-1,-8,2
Cn1nnnc1SCC(=O)Nc1cc(C(C)(C)C)nn1-c1ccccc1,·,i,1,-17,1
CCOc1cc(C(=O)NCCCn2ccnc2)cc(OCC)c1OCC,88*,i,0,9,2
C=CCNC(=O)CSc1n[nH]c(-c2cc(Cl)ccc2OC)n1,6,i,4,-7,1
O=C(COC(=O)c1ccccn1)c1ccc(Br)cc1,-68,i,-1,-1,2
CC(C)n1c(SCC(=O)Nc2nc3c(s2)CCCC3)nc2c1c(=O)n(C)c(=O)n2C,100*,i,2,3,-2
O=C(O)CCC(=O)Nc1ccc(C(=O)OCC(=O)c2ccc(Cl)cc2Cl)cc1,·,i,2,-7,0
Cc1cc2nc(-c3ccc(SCc4ccc(C#N)cc4)nc3)[nH]c2cc1C,90*,i,3,-23,1
CCOc1ccc(NC(=S)NCCCN2CCOCC2)cc1,·,i,6,34*,1
Cc1cc(C)c(C2=CC(c3ccccc3)n3ncnc3N2)cc1C (configuration not stated),·,i,·,·,·
COc1ccc(-c2cc(C(F)F)n3ncc(C(=O)Nc4cc(C)on4)c3n2)cc1,-1,i,1,-10,0
O=C(CCc1ccccc1)Nc1ncn[nH]1,·,i,3,-20,0
SMILES,E-sel TNF inh,HSV augment,L929 necroptosis,Mdm2 ligase inh,TNF necrop inh
O=C(Cc1ccccc1)Nc1c[nH]c(=O)[nH]c1=O,-49,i,0,15,2
CCC(=O)NCc1nc2ccccc2n1Cc1ccccc1F,65*,i,1,3,2
Cc1nc(-c2nnc(SCC(=O)Nc3ccc(C(F)(F)F)cc3)n2C)cs1,·,i,1,-24,0
CC1(C)CC(/C=C/c2ccccc2)=Nc2ccccc2N1,·,i,-1,-20,-11
CCCN1C(=O)/C(=C/c2ccc(N3CCOCC3)cc2)NC1=S,·,1.6*,2,-6,2
COC(=O)CSC1=C(C#N)C(c2ccc(C(C)C)cc2)CC(=O)N1 (configuration not stated),·,i,9,-9,56*
Cc1cccc(CN2C[C@]34CC[C@@H](C[C@@H]3S2(=O)=O)O4)c1,·,i,0,7,3
Cc1ccc(C)c(N(CC(=O)NCCSCc2ccco2)S(C)(=O)=O)c1,63*,i,0,-12,-4
CC(Cc1ccccc1)NC(=S)CN1CCCC1=S (configuration not stated),·,i,0,-22,2
COC(=O)CSc1nc(N)nc(C)c1Br,63*,i,0,-12,0
Oc1ccc(N2CCN(c3ncnc4sc(-c5ccccc5)cc34)CC2)cc1,100*,i,-3,22,-12
COc1ccc(-c2csc(NC(=O)/C(N=Nc3ccccc3)=C(\C)O)n2)cc1,6,i,0,-15,1
Cc1noc(C)c1C(=O)NCCC1=CCCCC1,64*,i,0,5,0
O=C(Nc1ccc(Cl)cn1)C1COc2ccccc2O1 (configuration not stated),-8,i,38,-22,89*
COC(=O)c1ccc(OCC(O)Cn2nnc3ccccc32)cc1 (configuration not stated),-3,i,0,-5,-2
Cn1cc([N+](=O)[O-])c(C(=O)Nc2ccc(Br)cn2)n1,54*,i,0,-25,-2
C=C1C(=O)C=C2CN(C(=O)c3ccccc3)[C@@](Cc3ccc(F)cc3)(C(=O)OC)[C@@H]12,100*,i,49,·,-21
CC(C)c1ccc(NC(=O)C(c2ccccc2)N(Cc2ccco2)C(=O)CC2NC(=O)NC2=O)cc1 (configuration not stated),·,i,2,-10,3
COc1cc(/C=C2\SC(=S)N(CC(=O)Nc3ccc(O)cc3)C2=O)cc(OC)c1OC,74*,i,3,-2,4
CCOc1cc(/C=C/C(=O)Nc2ccc(C(=O)NCCN(CC)CC)cc2)ccc1OCC(C)C,·,i,-3,2,-22
Cc1ccc(S(=O)(=O)N2CCN(C(=O)CC(C)C)CC2)cc1,·,i,-1,32*,1
Cc1cc(C(=O)Nc2cccc3ccccc23)n(-c2ccccc2)n1,·,i,0,42*,1
O=C(NNS(=O)(=O)c1ccc(F)cc1)c1sccc1-n1cccc1,-30,i,2,-15,1
COC(=O)CN1C(=S)N(c2ccc(Cl)cc2)C(=O)C1CC(=O)Nc1ccc(Cl)cc1 (configuration not stated),57*,·,0,-3,-8
O=c1c2ccccc2nc(-c2ccc(F)cc2)n1NCc1ccccc1O,·,·,1,-4,0

# Screens: PubChem, several laboratories
